# Laboratory results reported in ChEMBL document CHEMBL1139209, “Cytotoxic constituents of the stems of Cinnamomum subavenium” (2007).
# Tested on: SW480
# Experiment: DNA damage assessed as accumulation in subG1 level of cell cycle arrest in SW480 cells at 25 uM after 24 hrs by propidium iodide staining
# Type: functional, Homo sapiens
# How it was run: (§1)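 SW480 human colorectal cancer cells (ATCC) grown in DMEM with 10% FBS, penicillin/streptomycin in 60 mm dishes; medium replenished at 80% confluence. Monolayers exposed 24 h to 0, 25, 50, 75 or 100 µM (DMSO stock, 0.1% DMSO final). Adherent plus floating cells fixed in PBS-methanol (1:2) ≥18 h at 4 °C, stained 30 min with 50 µg/mL PI plus RNase A.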
row,SMILES,Activity
1,CCCCCCCCCCCCC/C=C1/C(=O)O[C@@](C)(OC)[C@@H]1O [SUBAMOLIDE B],6.6%
2,C=C1C=C(C(CCCCCCCCCCCCCC)OC)C(=O)O1 (stereo not drawn) [SUBAMOLIDE C],6.1%
3,CCCCCCCCCCCCC/C=C1\C(=O)O[C@@](C)(OC)[C@@H]1O [SUBAMOLIDE A],8.5%

# Tested on: SW480
# Experiment: Cell cycle arrest in SW480 cells by accumulation at S phase at 100 uM after 24 hrs by propidium iodide staining
# Type: functional, Homo sapiens
# How it was run: as §1
row,SMILES,Activity
1,CCCCCCCCCCCCC/C=C1/C(=O)O[C@@](C)(OC)[C@@H]1O [SUBAMOLIDE B],37.4%
2,C=C1C=C(C(CCCCCCCCCCCCCC)OC)C(=O)O1 (stereo not drawn) [SUBAMOLIDE C],33%
3,CCCCCCCCCCCCC/C=C1\C(=O)O[C@@](C)(OC)[C@@H]1O [SUBAMOLIDE A],29.8%
4,CCCCCCCCCCCCC/C=C(/C(=O)OC)[C@H](O)C(C)=O [SECOSUBAMOLIDE],34.5%

# Tested on: SW480
# Experiment: DNA damage assessed as accumulation in subG1 level of cell cycle arrest in SW480 cells at 75 uM after 24 hrs by propidium iodide staining
# Type: functional, Homo sapiens
# How it was run: as §1
row,SMILES,Activity
1,CCCCCCCCCCCCC/C=C1/C(=O)O[C@@](C)(OC)[C@@H]1O [SUBAMOLIDE B],47.2%
2,C=C1C=C(C(CCCCCCCCCCCCCC)OC)C(=O)O1 (stereo not drawn) [SUBAMOLIDE C],34.6%
3,CCCCCCCCCCCCC/C=C1\C(=O)O[C@@](C)(OC)[C@@H]1O [SUBAMOLIDE A],27.3%
4,CCCCCCCCCCCCC/C=C(/C(=O)OC)[C@H](O)C(C)=O [SECOSUBAMOLIDE],23.4%

# Tested on: SW480
# Experiment: Cell cycle arrest in SW480 cells by accumulation at G1 phase at 75 uM after 24 hrs by propidium iodide staining
# Type: functional, Homo sapiens
# How it was run: as §1
row,SMILES,Activity
1,CCCCCCCCCCCCC/C=C1/C(=O)O[C@@](C)(OC)[C@@H]1O [SUBAMOLIDE B],45.8%
2,C=C1C=C(C(CCCCCCCCCCCCCC)OC)C(=O)O1 (stereo not drawn) [SUBAMOLIDE C],44.5%
3,CCCCCCCCCCCCC/C=C1\C(=O)O[C@@](C)(OC)[C@@H]1O [SUBAMOLIDE A],45%
4,CCCCCCCCCCCCC/C=C(/C(=O)OC)[C@H](O)C(C)=O [SECOSUBAMOLIDE],49%

# Tested on: SW480
# Experiment: Cell cycle arrest in SW480 cells by accumulation at S phase at 75 uM after 24 hrs by propidium iodide staining
# Type: functional, Homo sapiens
# How it was run: as §1
row,SMILES,Activity
1,CCCCCCCCCCCCC/C=C1/C(=O)O[C@@](C)(OC)[C@@H]1O [SUBAMOLIDE B],33.4%
2,C=C1C=C(C(CCCCCCCCCCCCCC)OC)C(=O)O1 (stereo not drawn) [SUBAMOLIDE C],43.1%
3,CCCCCCCCCCCCC/C=C1\C(=O)O[C@@](C)(OC)[C@@H]1O [SUBAMOLIDE A],42%
4,CCCCCCCCCCCCC/C=C(/C(=O)OC)[C@H](O)C(C)=O [SECOSUBAMOLIDE],38.3%

# Tested on: SW480
# Experiment: DNA damage assessed as accumulation in subG1 level of cell cycle arrest in SW480 cells at 100 uM after 24 hrs by propidium iodide staining
# Type: functional, Homo sapiens
# How it was run: as §1
row,SMILES,Activity
1,CCCCCCCCCCCCC/C=C1/C(=O)O[C@@](C)(OC)[C@@H]1O [SUBAMOLIDE B],71%
2,C=C1C=C(C(CCCCCCCCCCCCCC)OC)C(=O)O1 (stereo not drawn) [SUBAMOLIDE C],38.8%
3,CCCCCCCCCCCCC/C=C1\C(=O)O[C@@](C)(OC)[C@@H]1O [SUBAMOLIDE A],64.4%
4,CCCCCCCCCCCCC/C=C(/C(=O)OC)[C@H](O)C(C)=O [SECOSUBAMOLIDE],51.8%

# Tested on: SW480
# Experiment: Cell cycle arrest in SW480 cells by accumulation at G2/M phase at 50 uM after 24 hrs by propidium iodide staining
# Type: functional, Homo sapiens
# How it was run: as §1
row,SMILES,Activity
1,CCCCCCCCCCCCC/C=C1/C(=O)O[C@@](C)(OC)[C@@H]1O [SUBAMOLIDE B],16.9%
2,C=C1C=C(C(CCCCCCCCCCCCCC)OC)C(=O)O1 (stereo not drawn) [SUBAMOLIDE C],11.3%
3,CCCCCCCCCCCCC/C=C1\C(=O)O[C@@](C)(OC)[C@@H]1O [SUBAMOLIDE A],12.8%
4,CCCCCCCCCCCCC/C=C(/C(=O)OC)[C@H](O)C(C)=O [SECOSUBAMOLIDE],11.4%

# Tested on: SW480
# Experiment: Cell cycle arrest in SW480 cells by accumulation at G1 phase at 100 uM after 24 hrs by propidium iodide staining
# Type: functional, Homo sapiens
# How it was run: as §1
row,SMILES,Activity
1,CCCCCCCCCCCCC/C=C1/C(=O)O[C@@](C)(OC)[C@@H]1O [SUBAMOLIDE B],46%
2,C=C1C=C(C(CCCCCCCCCCCCCC)OC)C(=O)O1 (stereo not drawn) [SUBAMOLIDE C],47.8%
3,CCCCCCCCCCCCC/C=C1\C(=O)O[C@@](C)(OC)[C@@H]1O [SUBAMOLIDE A],52.6%
4,CCCCCCCCCCCCC/C=C(/C(=O)OC)[C@H](O)C(C)=O [SECOSUBAMOLIDE],47.9%

# Tested on: SW480
# Experiment: DNA damage assessed as accumulation in subG1 level of cell cycle arrest in SW480 cells at 50 uM after 24 hrs by propidium iodide staining
# Type: functional, Homo sapiens
# How it was run: as §1
row,SMILES,Activity
1,CCCCCCCCCCCCC/C=C1/C(=O)O[C@@](C)(OC)[C@@H]1O [SUBAMOLIDE B],23.7%
2,C=C1C=C(C(CCCCCCCCCCCCCC)OC)C(=O)O1 (stereo not drawn) [SUBAMOLIDE C],11%
3,CCCCCCCCCCCCC/C=C1\C(=O)O[C@@](C)(OC)[C@@H]1O [SUBAMOLIDE A],25.4%
4,CCCCCCCCCCCCC/C=C(/C(=O)OC)[C@H](O)C(C)=O [SECOSUBAMOLIDE],9.1%

# Tested on: SW480
# Experiment: Cell cycle arrest in SW480 cells by accumulation at S phase at 25 uM after 24 hrs by propidium iodide staining
# Type: functional, Homo sapiens
# How it was run: as §1
row,SMILES,Activity
1,CCCCCCCCCCCCC/C=C1/C(=O)O[C@@](C)(OC)[C@@H]1O [SUBAMOLIDE B],46%
2,C=C1C=C(C(CCCCCCCCCCCCCC)OC)C(=O)O1 (stereo not drawn) [SUBAMOLIDE C],45.8%
3,CCCCCCCCCCCCC/C=C1\C(=O)O[C@@](C)(OC)[C@@H]1O [SUBAMOLIDE A],39.6%
4,CCCCCCCCCCCCC/C=C(/C(=O)OC)[C@H](O)C(C)=O [SECOSUBAMOLIDE],39.5%

# Tested on: SW480
# Experiment: Cell cycle arrest in SW480 cells by accumulation at G2/M phase at 25 uM after 24 hrs by propidium iodide staining
# Type: functional, Homo sapiens
# How it was run: as §1
row,SMILES,Activity
1,CCCCCCCCCCCCC/C=C1/C(=O)O[C@@](C)(OC)[C@@H]1O [SUBAMOLIDE B],6.4%
2,C=C1C=C(C(CCCCCCCCCCCCCC)OC)C(=O)O1 (stereo not drawn) [SUBAMOLIDE C],9.8%
3,CCCCCCCCCCCCC/C=C1\C(=O)O[C@@](C)(OC)[C@@H]1O [SUBAMOLIDE A],12.2%
4,CCCCCCCCCCCCC/C=C(/C(=O)OC)[C@H](O)C(C)=O [SECOSUBAMOLIDE],13.4%

# Tested on: SW480
# Experiment: Cell cycle arrest in SW480 cells by accumulation at G1 phase at 25 uM after 24 hrs by propidium iodide staining
# Type: functional, Homo sapiens
# How it was run: as §1
row,SMILES,Activity
1,CCCCCCCCCCCCC/C=C1/C(=O)O[C@@](C)(OC)[C@@H]1O [SUBAMOLIDE B],47.7%
2,C=C1C=C(C(CCCCCCCCCCCCCC)OC)C(=O)O1 (stereo not drawn) [SUBAMOLIDE C],44.4%
3,CCCCCCCCCCCCC/C=C1\C(=O)O[C@@](C)(OC)[C@@H]1O [SUBAMOLIDE A],48.2%
4,CCCCCCCCCCCCC/C=C(/C(=O)OC)[C@H](O)C(C)=O [SECOSUBAMOLIDE],47.1%

# Tested on: SW480
# Experiment: Cell cycle arrest in SW480 cells by accumulation at G2/M phase at 100 uM after 24 hrs by propidium iodide staining
# Type: functional, Homo sapiens
# How it was run: as §1
row,SMILES,Activity
1,CCCCCCCCCCCCC/C=C1/C(=O)O[C@@](C)(OC)[C@@H]1O [SUBAMOLIDE B],16.6%
2,C=C1C=C(C(CCCCCCCCCCCCCC)OC)C(=O)O1 (stereo not drawn) [SUBAMOLIDE C],19.3%
3,CCCCCCCCCCCCC/C=C1\C(=O)O[C@@](C)(OC)[C@@H]1O [SUBAMOLIDE A],17.7%
4,CCCCCCCCCCCCC/C=C(/C(=O)OC)[C@H](O)C(C)=O [SECOSUBAMOLIDE],17.6%

# Tested on: SW480
# Experiment: Cell cycle arrest in SW480 cells by accumulation at S phase at 50 uM after 24 hrs by propidium iodide staining
# Type: functional, Homo sapiens
# How it was run: as §1
row,SMILES,Activity
1,CCCCCCCCCCCCC/C=C1/C(=O)O[C@@](C)(OC)[C@@H]1O [SUBAMOLIDE B],38.8%
2,C=C1C=C(C(CCCCCCCCCCCCCC)OC)C(=O)O1 (stereo not drawn) [SUBAMOLIDE C],41.2%
3,CCCCCCCCCCCCC/C=C1\C(=O)O[C@@](C)(OC)[C@@H]1O [SUBAMOLIDE A],41%
4,CCCCCCCCCCCCC/C=C(/C(=O)OC)[C@H](O)C(C)=O [SECOSUBAMOLIDE],40.6%

# Tested on: SW480
# Experiment: Cell cycle arrest in SW480 cells by accumulation at G2/M phase at 75 uM after 24 hrs by propidium iodide staining
# Type: functional, Homo sapiens
# How it was run: as §1
row,SMILES,Activity
1,CCCCCCCCCCCCC/C=C1/C(=O)O[C@@](C)(OC)[C@@H]1O [SUBAMOLIDE B],20.8%
2,C=C1C=C(C(CCCCCCCCCCCCCC)OC)C(=O)O1 (stereo not drawn) [SUBAMOLIDE C],12.4%
3,CCCCCCCCCCCCC/C=C1\C(=O)O[C@@](C)(OC)[C@@H]1O [SUBAMOLIDE A],13%
4,CCCCCCCCCCCCC/C=C(/C(=O)OC)[C@H](O)C(C)=O [SECOSUBAMOLIDE],12.8%

# Tested on: SW480
# Experiment: Cell cycle arrest in SW480 cells by accumulation at G1 phase at 50 uM after 24 hrs by propidium iodide staining
# Type: functional, Homo sapiens
# How it was run: as §1
row,SMILES,Activity
1,CCCCCCCCCCCCC/C=C1/C(=O)O[C@@](C)(OC)[C@@H]1O [SUBAMOLIDE B],44.2%
2,C=C1C=C(C(CCCCCCCCCCCCCC)OC)C(=O)O1 (stereo not drawn) [SUBAMOLIDE C],47.6%
3,CCCCCCCCCCCCC/C=C1\C(=O)O[C@@](C)(OC)[C@@H]1O [SUBAMOLIDE A],46.3%
4,CCCCCCCCCCCCC/C=C(/C(=O)OC)[C@H](O)C(C)=O [SECOSUBAMOLIDE],47.9%
